Data taken from ChEMBL document CHEMBL1129580, “Endogenous natriuretic factors. 5. Synthesis and biological activity of a natriuretic metabolite of diltiazem and its derivatives” (1996).

Experiments:
[1] = system: Rattus norvegicus; assay: Diuretic effect was evaluated in the conscious female rat by natriuretic assay involving metabolic caging at dose 10 mg/kg; type: functional, Urine
In short: (§1)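 Rats housed singly in metabolic cages 1-2 days beforehand and acclimated to oral gavage with 3 mL/kg tap water; food and water withdrawn 2 h pre-test. Oral saline volume load, 25 mL/kg, then compound by gavage as 1% CMC suspension (1 mL/kg); 1% CMC vehicle control. Six rats per group. 5 h urine collected; volume, Na+, K+ measured. Outliers >2 SD removed; ANOVA, Scheffe F test.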

[2] = system: Rattus norvegicus; assay: Diuretic effect was evaluated in the conscious female rat by natriuretic assay involving metabolic caging at dose 20 mg/kg; type: functional, Urine; in short: as §1
[3] = system: Rattus norvegicus; assay: Kaliuretic effect was evaluated in the conscious female rat by natriuretic assay involving metabolic caging at dose 10 mg/kg; type: functional; in short: as §1
[4] = system: Rattus norvegicus; assay: Kaliuretic effect was evaluated in the conscious female rat by natriuretic assay involving metabolic caging at dose 20 mg/kg; type: functional; in short: as §1
[5] = system: Rattus norvegicus; assay: Natriuretic effect was evaluated in the conscious female rat by natriuretic assay involving metabolic caging at dose 10 mg/kg; type: functional; in short: as §1
[6] = system: Rattus norvegicus; assay: Natriuretic effect was evaluated in the conscious female rat by natriuretic assay involving metabolic caging at dose 20 mg/kg; type: functional; in short: as §1
[7] = system: Rattus norvegicus; assay: Diuretic effect was evaluated in the conscious female rat by natriuretic assay involving metabolic caging at dose 30 mg/kg; type: functional, Urine; in short: as §1
[8] = system: Rattus norvegicus; assay: Diuretic effect was evaluated in the conscious female rat by natriuretic assay involving metabolic caging at dose 50 mg/kg; type: functional, Urine; in short: as §1
[9] = system: Rattus norvegicus; assay: Kaliuretic effect was evaluated in the conscious female rat by natriuretic assay involving metabolic caging at dose 30 mg/kg; type: functional; in short: as §1
[10] = system: Rattus norvegicus; assay: Kaliuretic effect was evaluated in the conscious female rat by natriuretic assay involving metabolic caging at dose 50 mg/kg; type: functional; in short: as §1
[11] = system: Rattus norvegicus; assay: Natriuretic effect was evaluated in the conscious female rat by natriuretic assay involving metabolic caging at dose 30 mg/kg; type: functional; in short: as §1
[12] = system: Rattus norvegicus; assay: Natriuretic effect was evaluated in the conscious female rat by natriuretic assay involving metabolic caging at dose 50 mg/kg; type: functional; in short: as §1
[13] = system: Rattus norvegicus; assay: Diuretic effect was evaluated in the conscious female rat by natriuretic assay involving metabolic caging at dose 5 mg/kg; type: functional, Urine; in short: as §1
[14] = system: Rattus norvegicus; assay: Natriuretic effect was evaluated in the conscious female rat by natriuretic assay involving metabolic caging at dose 5 mg/kg; type: functional; in short: as §1
[15] = system: Rattus norvegicus; assay: Kaliuretic effect was evaluated in the conscious female rat by natriuretic assay involving metabolic caging at dose 5 mg/kg; type: functional; in short: as §1

**Q.** Which Diuretic activity [1] does the source give for `COc1ccc([C@@H]2Sc3ccccc3N(CCO)C(=O)[C@@H]2OC(C)=O)cc1` here?
**A.** 1.3 mL/g

**Q.** And the Diuretic activity [2]?
**A.** 1.28 mL/g

**Q.** And the Kaliuretic activity [3]?
**A.** 0.7 µM/g

**Q.** And the Kaliuretic activity [4]?
**A.** <0.67 µM/g

**Q.** What about the Natriuretic activity [5] of the same compound?
**A.** <1.25 µM/g

**Q.** What about the Natriuretic activity [6] of the same compound?
**A.** <1.35 µM/g

**Q.** How did the Diuretic activity [1] turn out when `COc1ccc([C@@H]2Sc3ccccc3N(CCO)C[C@@H]2O)cc1` was run?
**A.** 1.7 mL/g

**Q.** What about the Diuretic activity [7] of the same compound?
**A.** 1.75 mL/g

**Q.** And the Diuretic activity [8]?
**A.** 1.6 mL/g

**Q.** And the Kaliuretic activity [3]?
**A.** <1 µM/g

**Q.** What about the Kaliuretic activity [9] of the same compound?
**A.** <0.9 µM/g

**Q.** And the Kaliuretic activity [10]?
**A.** 0.97 µM/g

**Q.** What about the Natriuretic activity [5] of the same compound?
**A.** <2 µM/g

**Q.** What about the Natriuretic activity [11] of the same compound?
**A.** <1.6 µM/g

**Q.** What about the Natriuretic activity [12] of the same compound?
**A.** <1.65 µM/g

**Q.** `NS(=O)(=O)c1cc(C(=O)O)c(NCc2ccco2)cc1Cl` [FUROSEMIDE] was tested. Which Diuretic activity [2] did it give?
**A.** 1.3 mL/g

**Q.** What about the Diuretic activity [7] of the same compound?
**A.** 2.6 mL/g

**Q.** What about the Kaliuretic activity [4] of the same compound?
**A.** <1.1 µM/g

**Q.** What about the Kaliuretic activity [9] of the same compound?
**A.** <1.6 µM/g

**Q.** And the Natriuretic activity [6]?
**A.** <1.1 µM/g

**Q.** What about the Natriuretic activity [11] of the same compound?
**A.** <2.5 µM/g

**Q.** What does the source list for `COc1ccc([C@@H]2Sc3ccccc3N(CC(=O)O)C(=O)[C@@H]2OC(C)=O)cc1`?
**A.** Diuretic activity [1]: 1.92 mL/g; Diuretic activity [2]: 1.75 mL/g; Diuretic activity [7]: 2.25 mL/g; Diuretic activity [8]: 2.1 mL/g; Kaliuretic activity [3]: <0.9 µM/g; Kaliuretic activity [4]: <1.08 µM/g; Kaliuretic activity [9]: 1.2 µM/g; Kaliuretic activity [10]: 1.25 µM/g; Natriuretic activity [5]: <2 µM/g; Natriuretic activity [6]: <1.55 µM/g; Natriuretic activity [11]: <2.1 µM/g; Natriuretic activity [12]: 1.7 µM/g

**Q.** `COc1ccc([C@@H]2Sc3ccccc3N(CCO)C(=O)[C@@H]2O)cc1` was tested. Which Diuretic activity [1] did it give?
**A.** 2.1 mL/g

**Q.** And the Diuretic activity [2]?
**A.** 1.8 mL/g

**Q.** What about the Diuretic activity [8] of the same compound?
**A.** 1.6 mL/g

**Q.** And the Diuretic activity [13]?
**A.** 1.7 mL/g

**Q.** And the Natriuretic activity [14]?
**A.** <1.6 µM/g

**Q.** And the Kaliuretic activity [3]?
**A.** 1.1 µM/g

**Q.** And the Kaliuretic activity [4]?
**A.** <1.05 µM/g

**Q.** What about the Kaliuretic activity [10] of the same compound?
**A.** <0.8 µM/g

**Q.** What about the Kaliuretic activity [15] of the same compound?
**A.** 1 µM/g

**Q.** What about the Natriuretic activity [5] of the same compound?
**A.** <2.5 µM/g

**Q.** What about the Natriuretic activity [6] of the same compound?
**A.** <1.9 µM/g

**Q.** What about the Natriuretic activity [12] of the same compound?
**A.** <0.9 µM/g

**Q.** Which results are given for `COc1ccc([C@@H]2Sc3ccccc3N(CCN(C)C)C(=O)[C@@H]2OC(C)=O)cc1` [DILTIAZEM]?
**A.** Diuretic activity [1]: 1.6 mL/g; Diuretic activity [2]: 1.8 mL/g; Kaliuretic activity [3]: <0.8 µM/g; Kaliuretic activity [4]: 0.7 µM/g; Natriuretic activity [5]: <1.4 µM/g; Natriuretic activity [6]: <1.6 µM/g

**Q.** For `COc1ccc([C@@H]2Sc3ccccc3N(CC(=O)O)C(=O)[C@@H]2O)cc1`, which Diuretic activity [1] is on record?
**A.** 2 mL/g

**Q.** What about the Diuretic activity [2] of the same compound?
**A.** 1.7 mL/g

**Q.** And the Diuretic activity [7]?
**A.** 2.1 mL/g

**Q.** What about the Diuretic activity [8] of the same compound?
**A.** 1.85 mL/g

**Q.** And the Kaliuretic activity [3]?
**A.** 1.1 µM/g

**Q.** What about the Kaliuretic activity [4] of the same compound?
**A.** 1.15 µM/g

**Q.** What about the Kaliuretic activity [9] of the same compound?
**A.** 1.07 µM/g

**Q.** And the Kaliuretic activity [10]?
**A.** 1.23 µM/g

**Q.** What about the Natriuretic activity [5] of the same compound?
**A.** <2 µM/g

**Q.** And the Natriuretic activity [6]?
**A.** <1.6 µM/g

**Q.** And the Natriuretic activity [11]?
**A.** <2.1 µM/g

**Q.** What about the Natriuretic activity [12] of the same compound?
**A.** <1.95 µM/g

**Q.** For `COc1ccc([C@@H]2Sc3ccccc3N(CCOC(C)=O)C(=O)[C@@H]2OC(C)=O)cc1`, which Diuretic activity [1] is on record?
**A.** 1.3 mL/g

**Q.** What about the Diuretic activity [8] of the same compound?
**A.** 1.3 mL/g

**Q.** And the Kaliuretic activity [3]?
**A.** <0.95 µM/g

**Q.** And the Kaliuretic activity [10]?
**A.** <0.7 µM/g

**Q.** What about the Natriuretic activity [5] of the same compound?
**A.** <1.35 µM/g

**Q.** What about the Natriuretic activity [12] of the same compound?
**A.** <1.55 µM/g

**Q.** `CCOC(=O)CN1C(=O)[C@H](O)[C@H](c2ccc(OC)cc2)Sc2ccccc21` was tested. Which Diuretic activity [1] did it give?
**A.** 1.7 mL/g

**Q.** What about the Diuretic activity [7] of the same compound?
**A.** 1.5 mL/g

**Q.** And the Diuretic activity [8]?
**A.** 1.3 mL/g

**Q.** And the Kaliuretic activity [3]?
**A.** <1.1 µM/g

**Q.** What about the Kaliuretic activity [9] of the same compound?
**A.** <0.75 µM/g

**Q.** And the Kaliuretic activity [10]?
**A.** 1 µM/g

**Q.** And the Natriuretic activity [5]?
**A.** <2 µM/g

**Q.** What about the Natriuretic activity [11] of the same compound?
**A.** <1.6 µM/g

**Q.** And the Natriuretic activity [12]?
**A.** <1.25 µM/g
